Source: PubChem (several laboratories)
In the library only some 1.7% were active in any assay of this set; here they are far more common.
PP5 primary = PP5 phosphatase inhibitors, primary screen, biochemical, fluorescence; Serine/threonine-protein phosphatase 5 (Homo sapiens), P53041; purified PP5c, OMFP substrate fluorescence; inhibition, % at 6.7 µM; actives 0.18% (n = 320,000);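 active = inhibition above the campaign's mean inhibition across all tested compounds plus 3 SD, cut at about 9.5% in these data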;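 also: 0% = DMSO only and 100% = 100 µM cantharidin control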
JMJD2C inh = inhibitors of GASC-1 histone demethylase, primary screen, biochemical, fluorescence, DELFIA europium; actives 0.069% (n = 330,000); Lysine-specific demethylase 4C (Homo sapiens), Q9H3R0; inhibition, % at 2.35 µM; GST-JMJD2C(1-420) H3K9me3 demethylation;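 active = more than half of a compound's replicate wells show inhibition beyond 50%, single wells judged on their own value; inconclusive = some, but no more than half, of replicates pass 50% inhibition; inactive = no replicate passes 50% inhibition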;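 also: signal counts dimethyl H3K9 product captured on neutravidin plate; 0% = median of DMSO wells and 100% = 0.3 times that DMSO median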
Target sequence (Q9H3R0 1-420 limits assumed): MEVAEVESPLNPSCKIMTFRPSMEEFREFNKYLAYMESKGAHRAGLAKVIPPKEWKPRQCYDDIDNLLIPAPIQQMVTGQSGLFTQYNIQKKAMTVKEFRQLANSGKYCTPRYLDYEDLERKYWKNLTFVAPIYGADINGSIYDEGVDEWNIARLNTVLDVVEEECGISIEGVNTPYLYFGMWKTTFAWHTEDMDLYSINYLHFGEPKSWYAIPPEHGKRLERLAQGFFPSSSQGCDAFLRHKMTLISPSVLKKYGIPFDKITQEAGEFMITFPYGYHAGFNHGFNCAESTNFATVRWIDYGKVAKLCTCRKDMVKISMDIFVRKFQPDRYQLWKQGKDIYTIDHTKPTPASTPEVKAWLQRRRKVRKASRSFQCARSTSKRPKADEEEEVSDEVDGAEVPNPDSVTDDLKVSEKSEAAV
HTR2A ag = mouse Htr2a agonists via beta-arrestin recruitment, primary screen, cell-based, luminescence. 5-hydroxytryptamine receptor 2A (Mus musculus), P35363. CHO-K1 mHTR2A beta-arrestin complementation; percent of 30 µM serotonin response. activation, % at 7.6 µM. actives 0.66% (n = 360,000);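 active = activation above a run cutoff, the mean activation of all tested compounds plus 3 SD, cut at about 14% in these data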;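 also: 0% = plate median of compound wells and 100% = 30 µM serotonin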
T cell modulator = modulators of CD8 T cell-vesicle binding, primary screen, mouse 2C CD8+ T cells, flow cytometry; 2C CD8+ T cell-vesicle binding; active compounds read low; AID 2052, 2009; actives 0.068% (n = 330,000); response (vesicle binding), % at 7 µM;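 active = response, share of CD8 T cells binding vesicles, and their 90th percentile fluorescence all below set limits, cut at about 80% in these data, passing the limit was not always enough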;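 also: values below 100% mean blocked vesicle binding to the CD8+ T cells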
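Read-out – percent CD8+ FL2 mean versus row control · System – murine 2C transgenic CD8+ T lymphocytes · Times – 1.5 h cell–vesicle binding at 37 °C, then 20 min icy labelling · Control set – naked vesicles low, QL9 vesicles with vehicle high · Detection – cytometric PE anti-B7-1 and Alexa647 anti-CD8 signals after 1% paraformaldehyde fixation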
PP1 inh = PP1-alpha phosphatase inhibitors, primary screen, counter-screen for PP5 inhibitor project, biochemical, fluorescence, OMFP substrate, single point; Serine/threonine-protein phosphatase PP1-alpha catalytic subunit (Homo sapiens), P62136; purified PP1alpha; inhibition, % at 6.7 µM; actives 0.9% (n = 320,000); AID 2235, 2010;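 active = inhibition above the mean inhibition of all tested compounds plus 3 SD, computed separately for each screening campaign, cut at about 15% in these data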
OPRM1 ag = OPRM1 agonists via beta-arrestin recruitment, confirmation, counter-screen for mouse HTR2A agonist project, cell-based, luminescence, single concentration. shares compounds with HTR2A ag. U2OS OPRM1 beta-arrestin PathHunter; DMSO 0%, DAMGO 9.3 µM 100%. activation, % at 9.3 µM. actives 5.3% (n = 2,300). AID 624380, 2012;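 active = mean activation above the mean of DMSO-only wells plus 3 SD, cut at about 0.5% in these data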
HTR2A ag conf = mouse HTR2A agonists, beta-arrestin recruitment, confirmation, cell-based, luminescence, CHO-K1 PathHunter, triplicate | shares compounds with HTR2A ag | DMSO 0%, 30 µM serotonin 100% | activation, % at 7.6 µM | actives 19% (n = 2,300);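 active = mean activation across triplicates above the hit threshold derived in the original primary screen, cut at about 15% in these data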
The depositor's hits bear a star; i = inactive; ? = inconclusive; / = no result given.

SMILES	PP5 primary	JMJD2C inh	HTR2A ag	T cell modulator	PP1 inh	OPRM1 ag	HTR2A ag conf
O=C(Nc1ccncc1)Nc1cccc(F)c1	/	2.0	-0.2	511.4	/	/	/
NC(=O)c1nsc(C(=O)N(c2cccc(F)c2)C(C(=O)NCC2CCCO2)c2c[nH]c3ccccc23)c1N (configuration not stated)	4.5	12.1	-2.1	456.6	0.8	/	/
O=C(CSc1ccc(-c2nc3ccccc3[nH]2)cn1)Nc1ccc(S(=O)(=O)N2CCCC2)cc1	-3.7	2.9	-0.7	351.3	9.3	/	/
O=C(CSc1nnc(CNC(=O)c2ccc(F)cc2)o1)Nc1nccs1	3.9	0.6	14.4*	505.5	-0.4	-0.6	-3.0
Cc1ccnc(NC(=S)NC(=O)c2cccs2)c1	0.3	-3.6	1.9	248.5	1.5	/	/
CCOC(=O)C1CCCN(C(=O)c2cccc3ccccc23)C1 (configuration not stated)	4.0	-3.3	17.2*	502.8	-4.6	-0.4	-2.7
O=C(CC1C(=O)NCCN1Cc1ccccc1C(F)(F)F)NCCn1cccn1 (configuration not stated)	-0.6	-7.8	15.6*	345.0	-6.4	0.2	-0.2
CCC(c1nnnn1-c1c(C)cccc1C)N1CCN(C/C=C/c2ccccc2)CC1 (configuration not stated)	/	/	27.1*	/	/	0.1	78.4*
CCn1c(=O)cc(SCC(=O)NCCCN2CCN(c3ccccc3F)CC2)c2ccccc21	7.1	3.3	28.2*	188.8	4.5	0.0	77.7*
CCOc1ccc(CCNC(=O)c2cccc(NC3=NC4CS(=O)(=O)CC4S3)c2)cc1 (configuration not stated)	-1.7	-0.5	17.8*	i	-2.2	-0.5	-4.2
O=C(COc1ccccc1C(=O)O)Nc1cccc2ccccc12	/	3.8	15.8*	470.1	/	-0.4	-2.5
COC(=O)Cn1c(=O)c2c(nc3n2CC(C)CN3CCc2ccccc2)n(C)c1=O (configuration not stated)	/	11.7	2.6	/	/	/	/
CCCOc1ccc(N2C(=O)CC(N(Cc3ccco3)C(=O)CC)C2=O)cc1 (configuration not stated)	2.4	6.0	-0.1	355.2	-4.9	/	/
Cc1cccc(C)c1-n1nnnc1C(C1CC1)N1CCN(C/C=C/c2ccccc2)CC1 (configuration not stated)	/	/	29.7*	/	/	0.1	57.2*
CC(C)CCOc1cccc(OCC(=O)Nc2ccncc2)c1	1.0	-4.2	4.2	363.1	8.4	/	/
COc1ccc(CCNC(=O)C(=O)NCC2OCCN2C(=O)c2ccc(Cl)cc2)cc1 (configuration not stated)	4.4	-11.0	1.2	340.9	-0.3	/	/
S=C(NC1CCCCC1)N1CCN(Cc2ccccc2Cl)CC1	1.2	25.5	16.9*	547.5	2.7	-0.4	1.1
CCOCCC(=O)Nc1ccc2c(c1)c(=O)n(C)n2C/C=C/c1ccccc1	/	/	-2.8	/	/	/	/
CCOc1c2ccccc2nn1CCO	2.0	7.1	0.3	507.1	-7.7	/	/
COc1ccccc1-c1noc(-c2ccccc2)n1	5.6	4.3	17.9*	234.5	2.6	-0.4	-4.1
O=P1(NC2CCCCC2)OCC2(CO1)COP(=O)(NC1CCCCC1)OC2 (configuration not stated)	/	/	4.5	/	/	/	/
Cc1ccc(NC(=O)CCN2C(=O)c3ccccc3C2=O)cc1	1.5	-0.2	23.0*	253.5	-2.9	-0.5	-2.8
COc1ccc(C(=O)OCC(=O)c2ccc[nH]2)cc1	3.1	0.2	-2.1	632.1	0.5	/	/
Cc1ccc(C(C)C)cc1OCC(=O)NC1CCCCCCC1	1.7	1.8	7.5	176.8	-6.3	/	/
COc1cc(/C=C/CNC[C@H]2O[C@@H](n3ccc(=O)[nH]c3=O)[C@H](O)[C@@H]2O)ccc1O	/	/	4.2	/	/	/	/
SMILES	PP5 primary	JMJD2C inh	HTR2A ag	T cell modulator	PP1 inh	OPRM1 ag	HTR2A ag conf
O=C1C=CC(=O)N1CCNc1ncc(C(F)(F)F)cc1Cl	/	35.5	-5.4	/	/	/	/
COC(=O)C1=C(C)NC(=O)CC1c1cccc(Cl)c1Cl (configuration not stated)	3.6	-0.1	23.9*	607.8	7.3	-0.8	-1.8
COc1ccc(Cl)cc1NC(=O)C1CCCN(c2ncnc3c2nc2n3CCCCC2)C1 (configuration not stated)	-0.4	-0.8	-2.2	235.5	-2.1	/	/
COc1ccccc1C(=O)NC(=O)COC(=O)C1(C)CC1(Cl)Cl (configuration not stated)	1.6	-0.8	18.0*	407.1	-0.8	-0.7	-4.8
COc1ccc(NC(=O)N2CCCC(C(=O)Nc3cccc(C)c3C)C2)cc1 (configuration not stated)	3.8	-1.9	16.2*	533.3	-2.0	-0.2	-4.2
COc1cccc(-n2nnc3c(=O)n(Cc4cccc(C)c4)cnc32)c1	0.6	0.2	-6.0	293.5	2.0	/	/
CC(C)(C)C(=O)N(Cc1nc2ccccc2c(=O)[nH]1)Cc1cccs1	2.2	-9.2	14.7*	510.4	-1.1	-0.6	-6.4
O=C(c1ccco1)N1CCN(Cc2ccccc2F)CC1	2.5	-1.2	20.4*	127.5	1.2	0.0	75.9*
COc1ccccc1C1CC(=O)Nc2c1c(=O)n(C)c(=O)n2C (configuration not stated)	-2.9	-0.8	14.4*	645.0	-4.2	-0.1	1.8
CCOC(=O)C1=CCN(Cc2ccccc2)CC1	-6.1	-4.5	18.6*	163.1	-10.1	-0.3	80.1*
COc1ccc(N(C(C)=O)c2nc(C)cc(C)c2C#N)c(OC)c1	3.4	-5.1	5.6	323.5	3.5	/	/
